The record followed here is ChEMBL document CHEMBL3046706, “Synthesis and quantitative structure-activity relationships of new 2,5-disubstituted-1,3,4-oxadiazoles” (2001).

Molecules are shown by their SMILES.

Assay type in all cases: functional
The subject of one assay is Spodoptera eridania. The assay is described as follows: Insecticidal activity against second-instar larvae of Spodoptera eridania fed on compound-treated corn leaves measured after 5 days. The following applies: 120 h.
Assay [1] concerns Mythimna separata. The assay is described as follows: Insecticidal activity against second-instar larvae of Mythimna separata (Oriental armyworm) fed on compound-treated mealie leaves measured after 5 days. The following applies: 120 h. In short, it runs like this:
(§1)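 Second-instar Pseudaletia separata larvae were fed compound-treated mealie leaves, with fresh treated leaves added daily, at about 20 °C in a well-ventilated room. Percent mortality at 5 days was based on the number and size of live larvae relative to untreated controls. LC50 values are in μg/mL and were converted to pLC50 (−log LC50).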

In assay [2] the test system is Mythimna separata. The assay is described as follows: Insecticidal activity against second-instar larvae of Mythimna separata (Oriental armyworm) fed on compound-treated mealie leaves at pLC50 measured after 5 days. The gist of the method: as §1

What is called LC50 is the concentration lethal to half of the exposed cells or organisms. Lower therefore signals a more lethal substance. `Fc1cc(-c2nnc(-c3ccc(Cl)cc3Cl)o2)c(Cl)cc1Cl` gave a median lethal concentration (LC50) in the assay with Spodoptera eridania of 5.25 µM.
In the case of `Fc1cc(-c2nnc(-c3cc(F)c(Cl)cc3Cl)o2)c(Cl)cc1Cl`, the LC50 in the assay on Spodoptera eridania was 1.78 µM.
As to `Clc1ccc(-c2nnc(-c3ccc(Cl)cc3Cl)o2)c(Cl)c1`, the LC50 in the assay on Spodoptera eridania was 10.2 µM.
Same read-out and setting: under `Fc1cccc(-c2nnc(-c3cc(F)c(Cl)cc3Cl)o2)c1` stands 51.3 µM.
In the case of `Fc1cc(-c2nnc(COc3ccc(Cl)cc3Cl)o2)c(Cl)cc1Cl`, the LC50 with Mythimna separata [1] was 1700 µM.
For the molecule `CC1(C)C(C=C(Cl)Cl)C1c1nnc(-c2cccc(F)c2)o1` (configuration not stated), the LC50 with Spodoptera eridania was 759 µM.
Consider `CC1(C)C(C=C(Cl)Cl)C1c1nnc(-c2cc(F)c(Cl)cc2Cl)o1` (configuration not stated), for which, in the assay on Spodoptera eridania, the LC50 was 562 µM.
Molecule `Fc1cc(-c2nnc(COc3ccc(Cl)cc3)o2)c(Cl)cc1Cl` showed a median lethal concentration (LC50) with Mythimna separata [1] of 55 µM.
Same read-out and setting: the result for `Clc1ccc(OCc2nnc(-c3ccc(Cl)cc3Cl)o2)c(Cl)c1` reads 776 µM.
Broadly, the mortality is the percentage killed. `Clc1ccc(OCc2nnc(-c3ccc(Cl)nc3)o2)cc1` showed a mortality with Mythimna separata [2] of 7%. Moreover, the LC50 with Mythimna separata [1] was > 1000 µM.
`Clc1ccc(OCc2nnc(-c3cccnc3Cl)o2)cc1` returned a mortality in the assay on Mythimna separata [2] of 0%. The LC50 with Mythimna separata [1] was > 1000 µM.
Consider `Fc1cccc(-c2nnc(COc3ccc(Cl)cc3)o2)c1`, for which, in the assay on Mythimna separata [2], the mortality is 0%. For the same molecule, the median lethal concentration (LC50) in the assay on Mythimna separata [1] was > 1000 µM.
For `Clc1ccc(OCc2nnc(-c3ccc(Cl)cc3Cl)o2)cc1`, the LC50 with Mythimna separata [1] is 15.8 µM.
Turning to `Fc1cc(-c2nnc(COc3ccccc3Cl)o2)c(Cl)cc1Cl`, the LC50 in the assay with Mythimna separata [1] is 14.5 µM.
`CC1(C)C(C=C(Cl)Cl)C1c1nnc(/C=C/c2ccccc2)o1` (mixture of isomers): the mortality in the assay on Mythimna separata [2] was 0%. In the assay with Mythimna separata [1], the LC50 is > 1000 µM.
On the same counts, the results for `CC1(C)C(C=C(Cl)Cl)C1c1nnc(-c2ccc(Cl)cc2)o1` (mixture of isomers) are 0% and > 1000 µM.
In the case of `COc1ccc(-c2nnc(C3C(C=C(Cl)Cl)C3(C)C)o2)cc1` (mixture of isomers), in the assay on Mythimna separata [2], the mortality was 0%. In addition, in the assay on Mythimna separata [1], the LC50 is > 1000 µM.
The matching figures for `CC1(C)C(C=C(Cl)Cl)C1c1nnc(-c2cccs2)o1` (mixture of isomers): 0% and > 1000 µM.
With `CC1(C)[C@@H](C=C(Cl)Cl)[C@@H]1c1nnc(-c2ccc(Cl)cc2Cl)o1` (relative stereo), in the assay with Mythimna separata [1], the LC50 is 123 µM.
On the same count and under the same terms, the result for `CC1(C)[C@@H](C=C(Cl)Cl)[C@@H]1c1nnc(-c2ccccc2)o1` (relative stereo) reads 1380 µM.
